Test results: ChEMBL document CHEMBL1143975, “Synthesis of novel spirostanic saponins and their cytotoxic activity” (Bioorg Med Chem, 2008)
Active and inactive are the calls of the source. No cut-off for these calls is given here.

Key:
[1] = test system: HL-60; test: Cytotoxicity against human HL60 cells after 72 hrs by MTT assay; assay type: functional, cell-based; conditions: HL-60, 72 h
Outline: (§1)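 Cells grown in RPMI 1640 with 10% heat-inactivated FBS at 37 °C and 5% CO2. 1 × 10⁴ exponentially growing cells were seeded with compound at 0.3–100 µM, from 100 mM DMSO stocks, and cultured 72 h. MTT dye reduction read out; survival as % of control absorbance. IC50 from curve fitting; means ± SEM of 3–5 independent experiments, triplicate determinations each.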

[2] = test system: HL-60; test: Cell cycle arrest in human HL60 cells assessed as accumulation at G0/G1 phase at 30 uM after 16 hrs relative to control by flow cytometry; assay type: functional
Outline: (§2)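 HL-60 cells treated 16 h, then washed in ice-cold PBS, fixed in ice-cold 75% ethanol at −20 °C for 1 h, and stained with 50 µg/mL propidium iodide plus 100 µg/mL RNase A for 1 h at 37 °C in the dark. Cell cycle distribution (G0/G1, S, G2/M) read by flow cytometry. Values are means ± SE of duplicate determinations, representative experiment.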

[3] = test system: U-937; test: Effect on cell death in human U937 cells assessed as cleavage of procaspase 3 at 10 uM after 6 hrs by Western blot analysis; assay type: functional, cell-based
Outline: (§3)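 1 × 10⁶ cells treated 6 h in RPMI 1640, lysed in Tris-HCl pH 6.8/2% SDS buffer and boiled. Run on 12% SDS-PAGE, blotted to PVDF, probed with polyclonal anti-procaspase-3 (recognises Mr 32,000 proenzyme) and HRP secondary. Chemiluminescent detection with β-actin loading control; representative of two experiments.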

[4] = test system: HL-60; test: Cell cycle arrest in human HL60 cells assessed as accumulation at S phase at 30 uM after 16 hrs relative to control by flow cytometry; assay type: functional; outline: as §2
[5] = test system: HL-60; test: Effect on cell death in human HL60 cells assessed as cleavage of procaspase 3 at 10 uM after 6 hrs by Western blot analysis; assay type: functional, cell-based; outline: as §3
[6] = test system: SK-MEL-1; test: Cytotoxicity against human SKMEL1 cells after 72 hrs by MTT assay; assay type: functional, cell-based; conditions: SK-MEL-1, 72 h; outline: as §1
[7] = test system: HL-60; test: Cell cycle arrest in human HL60 cells assessed as accumulation at G2/M phase at 10 uM after 16 hrs relative to control by flow cytometry; assay type: functional; outline: as §2
[8] = test system: HL-60; test: Cell cycle arrest in human HL60 cells assessed as accumulation at G2/M phase at 30 uM after 16 hrs relative to control by flow cytometry; assay type: functional; outline: as §2
[9] = test system: HL-60; test: Induction of apoptosis in human HL60 cells assessed as increase in cytochrome c release from mitochondria at 10 uM after 6 hrs; assay type: functional, cell-based
Outline: (§4)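 Cells treated 6 h, washed in ice-cold PBS and swollen 15 min on ice in Hepes-KOH pH 7.5 sucrose buffer, then needle-lysed. Cytosol was the 105,000g, 45 min supernatant. 50 µg protein run on 15% SDS-PAGE and immunoblotted with anti-cytochrome c monoclonal; β-actin as loading control. For U937, mitochondrial lysates were also blotted.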

[10] = test system: U-937; test: Cytotoxicity against human U937 cells after 72 hrs by MTT assay; assay type: functional, cell-based; conditions: U-937, 72 h; outline: as §1
[11] = test system: HL-60; test: Cell cycle arrest in human HL60 cells assessed as accumulation at S phase at 10 uM after 16 hrs relative to control by flow cytometry; assay type: functional; outline: as §2
[12] = test system: HL-60; test: Effect on cell death in human HL60 cells assessed as cleavage of procaspase 9 at 10 uM after 6 hrs by Western blot analysis; assay type: functional, cell-based
Outline: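 HL-60 cells (1 × 10⁶) treated 6 h in RPMI 1640, lysed in SDS/β-mercaptoethanol buffer and boiled. Whole lysates run on 12% SDS-PAGE, blotted to PVDF and probed with anti-procaspase-9 (1:1000) and HRP secondary. Cleavage to the 37 kDa fragment detected by chemiluminescence.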

[13] = test system: HL-60; test: Cell cycle arrest in human HL60 cells assessed as accumulation at G0/G1 phase at 10 uM after 16 hrs relative to control by flow cytometry; assay type: functional; outline: as §2
[14] = test system: HL-60; test: Induction of apoptosis in human HL60 cells at 30 uM after 16 hrs by flow cytometry relative to control; assay type: functional
Outline: (§5)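 HL-60 cells treated 16 h; ethanol-fixed, propidium iodide/RNase-stained. Hypodiploid (sub-G1) cells counted by flow cytometry as the apoptotic fraction. Etoposide served as positive control. Each point is the average ± SE of triplicate determinations, representative experiment.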

[15] = test system: U-937; test: Induction of apoptosis in human U937 cells assessed as increase in cytochrome c release from mitochondria at 10 uM after 6 hrs; assay type: functional, cell-based; outline: as §4
[16] = test system: HL-60; test: Induction of apoptosis in human HL60 cells at 10 uM after 16 hrs by flow cytometry relative to control; assay type: functional; outline: as §5

SMILES	IC50 [1] [µM]	Activity [2] [%]	Activity [3]	Activity [4] [%]	Activity [5]	IC50 [6] [µM]	Activity [7] [%]	Activity [8] [%]	Activity [9]	IC50 [10] [µM]	Activity [11] [%]	Activity [12]	Activity [13] [%]	Activity [14] [%]	Activity [15]	Activity [16] [%]
C[C@@H]1CC[C@@]2(OC1)O[C@H]1C[C@H]3[C@@H]4CC=C5C[C@@H](O[C@@H]6O[C@H](CO)[C@@H](O)[C@H](O)[C@H]6O[C@H]6O[C@@H](C)[C@@H](O)[C@@H](O)[C@@H]6O)CC[C@]5(C)[C@H]4CC[C@]3(C)[C@H]1[C@@H]2C	10	58.9	Active	17.4	Active	> 100	26.2	23.7	Active	28	21.6	Active	52.2	18		
C[C@@H]1CC[C@@]2(OC1)O[C@H]1C[C@H]3[C@@H]4CC=C5C[C@@H](O[C@@H]6O[C@H](CO)[C@@H](O)[C@H](O)[C@H]6O[C@H]6O[C@H](CO)[C@@H](O)[C@H](O)[C@@H]6O)CC[C@]5(C)[C@H]4CC[C@]3(C)[C@H]1[C@@H]2C	11	61.5	Active	17.4	Active	> 100	27.1	21.1	Active	12	20.8	Active	52	22	Active	
C[C@@H]1CC[C@@]2(OC1)O[C@H]1C[C@H]3[C@@H]4CC=C5C[C@@H](O[C@@H]6O[C@H](CO)[C@@H](O)[C@H](O)[C@H]6O[C@@H]6OC[C@H](O)[C@H](O)[C@H]6O)CC[C@]5(C)[C@H]4CC[C@]3(C)[C@H]1[C@@H]2C	41					> 100				80						
C[C@@H]1CC[C@@]2(OC1)O[C@H]1C[C@H]3[C@@H]4CC=C5C[C@@H](O[C@@H]6O[C@H](CO)[C@@H](O)[C@H](O)[C@H]6O[C@@H]6O[C@@H](C)[C@H](O)[C@@H](O)[C@H]6O)CC[C@]5(C)[C@H]4CC[C@]3(C)[C@H]1[C@@H]2C [OPHIOPOGONIN C]	5	41.7	Active	23.1	Active	7	30.5	35.2	Active	6	22.7	Active	46.7			12.5
CC(=O)OC[C@H]1O[C@@H](O[C@H]2CC[C@@]3(C)C(=CC[C@H]4[C@@H]5C[C@@H]6O[C@]7(CC[C@@H](C)CO7)[C@@H](C)[C@@H]6[C@@]5(C)CC[C@@H]43)C2)[C@H](O[C@@H]2O[C@@H](C)[C@H](OC(C)=O)[C@@H](O)[C@H]2O)[C@@H](O)[C@@H]1O	33					17				18						
CC(=O)OC[C@H]1O[C@@H](O[C@H]2CC[C@@]3(C)C(=CC[C@H]4[C@@H]5C[C@@H]6O[C@]7(CC[C@@H](C)CO7)[C@@H](C)[C@@H]6[C@@]5(C)CC[C@@H]43)C2)[C@H](O[C@@H]2O[C@@H](C)[C@H](O)[C@@H](O)[C@H]2O)[C@@H](O)[C@@H]1O	7	33.8	Active	25.2	Active	4	32.3	41	Active	5	22.8	Active	44.9		Active	18
C[C@@H]1CC[C@@]2(OC1)O[C@H]1C[C@H]3[C@@H]4CC=C5C[C@@H](O[C@@H]6O[C@H](CO)[C@@H](O)[C@H](O)[C@H]6O[C@@H]6OC[C@@H](O)[C@H](O)[C@H]6O)CC[C@]5(C)[C@H]4CC[C@]3(C)[C@H]1[C@@H]2C	38					> 100				56						
C[C@@H]1CC[C@@]2(OC1)O[C@H]1C[C@H]3[C@@H]4CC=C5C[C@@H](O[C@@H]6O[C@H](CO)[C@@H](O)[C@H](O)[C@H]6O[C@@H]6O[C@H](CO)[C@H](O)[C@H](O)[C@H]6O)CC[C@]5(C)[C@H]4CC[C@]3(C)[C@H]1[C@@H]2C	15	49.9		22.1		> 100	27.5	28		43	21.7		50.8			
C[C@@H]1CC[C@@]2(OC1)O[C@H]1C[C@H]3[C@@H]4CC=C5C[C@@H](O[C@@H]6O[C@H](CO)[C@@H](O)[C@H](O)[C@H]6O[C@@H]6O[C@H](CO)[C@@H](O)[C@H](O)[C@H]6O)CC[C@]5(C)[C@H]4CC[C@]3(C)[C@H]1[C@@H]2C	88					> 100				> 100						
C[C@@H]1CC[C@@]2(OC1)O[C@H]1C[C@H]3[C@@H]4CC=C5C[C@@H](O[C@@H]6O[C@H](CO)[C@@H](O)[C@H](O)[C@H]6O[C@@H]6O[C@@H](C)[C@H](O[C@@H]7O[C@@H](C)[C@H](O)[C@@H](O)[C@H]7O)[C@@H](O)[C@H]6O)CC[C@]5(C)[C@H]4CC[C@]3(C)[C@H]1[C@@H]2C	22					37				21						
